Source: ChEMBL document CHEMBL3286368, “Delayed and Prolonged Histone Hyperacetylation with a Selective HDAC1/HDAC2 Inhibitor” (ACS Med Chem Lett, 2014)

Experiments:
[1] = AUC (0 to 24 hrs) in CD1 nu/nu mouse xenografted with human HCT116 cells at 875 mg/kg, po administered biweekly for 3 weeks; assay type: ADME, organism-based, HCT-116; parameters: time < 24 hr, dose 875 mg/kg, route oral; conditions: in vivo
Procedure, shortened: (§1)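 HCT116 cells (5 × 10^6/mouse) injected sc into right flank of CD1 nu/nu mice; at ~325 mm3 tumors, randomized into groups of 12. Oral dosing 21 days, once daily or biweekly, in 40% v/v PEG-400 and 25% w/v HPβCD at 20 μL/g. […] Tumor size by caliper.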

[2] = Oral bioavailability in Sprague-Dawley rat at 4 mg/kg; assay type: ADME, organism-based; conditions: in vivo
[3] = Volume of distribution at steady state in Sprague-Dawley rat at 2 mg/kg, iv; assay type: ADME, organism-based; parameters: dose 2 mg/kg, route intravenous; conditions: in vivo, read-out: Vdss
Procedure, shortened: (§2)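 Intravenous dosing at 5 (mouse), 2 (rat), 0.5 (dog) and 0.5 (monkey) mg/kg. Plasma clearance, steady-state volume of distribution and half-life derived from the plasma profile.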

[4] = AUC (0 to 24 hrs) in CD1 nu/nu mouse xenografted with human HCT116 cells at 100 mg/kg, po qd for 3 weeks; assay type: ADME, organism-based, HCT-116; parameters: time < 24 hr, dose 100 mg/kg, route oral; conditions: in vivo; procedure, shortened: as §1
[5] = AUC (0 to 24 hrs) in CD1 nu/nu mouse xenografted with human HCT116 cells at 350 mg/kg, po administered biweekly for 3 weeks; assay type: ADME, organism-based, HCT-116; parameters: time < 24 hr, dose 350 mg/kg, route oral; conditions: in vivo; procedure, shortened: as §1
[6] = Half life in rhesus monkey at 0.5 mg/kg, iv; assay type: ADME, organism-based, Macaca mulatta; parameters: dose 0.5 mg/kg, route intravenous; conditions: in vivo; procedure, shortened: as §2
[7] = Cmax in CD1 nu/nu mouse xenografted with human HCT116 cells at 200 mg/kg, po qd for 3 weeks; assay type: ADME, organism-based, HCT-116; parameters: dose 200 mg/kg, route oral; conditions: in vivo
Procedure, shortened: (§3)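 HCT116 cells (5 × 10^6 per mouse) injected subcutaneously into the right flank of CD1 nu/nu mice. Once tumors reached ~325 mm3, mice were randomized into groups of 12 and dosed orally for 21 days, once daily (qd) or biweekly (biw). Vehicle was 40% v/v PEG-400 plus 25% w/v HPβCD at 20 μL/g.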

in vivo [8] = conditions: CD1 nu/nu, mouse, po, 525 mg/kg
Mus musculus [9] = assay: Inhibition of HDAC in CD1 nu/nu mouse tumor xenografted with human HCT116 cells assessed as plasma drug level causing increase in H2BK5 acetylation at 100 mg/kg, po bid after 72 hrs by ELISA; assay type: functional, HCT-116
[10] = Drug metabolism in dog hepatocytes assessed as hydrolysis of oxazolidinone group; assay type: ADME, cell-based, Canis lupus familiaris, Hepatocyte
[11] = Drug metabolism in human hepatocytes assessed as oxidation of piperidine ring; assay type: ADME, cell-based, Hepatocyte
[12] = Oral bioavailability in beagle dog at 1 mg/kg; assay type: ADME, organism-based, Canis lupus familiaris; conditions: in vivo
Mus musculus [13] = assay: Inhibition of HDAC in CD1 nu/nu mouse tumor xenografted with human HCT116 cells assessed as plasma drug level causing increase in H2BK5 acetylation at 200 mg/kg, po qd after 8 hrs by ELISA; assay type: functional, HCT-116
[14] = Cmax in CD1 nu/nu mouse xenografted with human HCT116 cells at 100 mg/kg, po qd for 3 weeks; assay type: ADME, organism-based, HCT-116; parameters: dose 100 mg/kg, route oral; conditions: in vivo; procedure, shortened: as §3
[15] = Drug metabolism in rat hepatocytes; assay type: ADME, cell-based, Hepatocyte
Mus musculus [16] = assay: Inhibition of HDAC in CD1 nu/nu mouse tumor xenografted with human HCT116 cells assessed as plasma drug level causing increase in H2BK5 acetylation at 100 mg/kg, po bid after 1 hr by ELISA; assay type: functional, HCT-116
Mus musculus [17] = assay: Inhibition of HDAC in CD1 nu/nu mouse tumor xenografted with human HCT116 cells assessed as plasma drug level causing increase in H2BK5 acetylation at 200 mg/kg, po qd after 4 hrs by ELISA; assay type: functional, HCT-116
Mus musculus [18] = assay: Inhibition of HDAC in CD1 nu/nu mouse tumor xenografted with human HCT116 cells assessed as plasma drug level causing increase in H2BK5 acetylation at 200 mg/kg, po qd after 72 hrs by ELISA; assay type: functional, HCT-116
Mus musculus [19] = assay: Inhibition of HDAC in CD1 nu/nu mouse tumor xenografted with human HCT116 cells assessed as plasma drug level causing increase in H2BK5 acetylation at 200 mg/kg, po qd after 48 hrs by ELISA; assay type: functional, HCT-116
Mus musculus [20] = assay: Inhibition of HDAC in CD1 nu/nu mouse tumor xenografted with human HCT116 cells assessed as plasma drug level causing increase in H2BK5 acetylation at 67 mg/kg, po tid after 48 hrs by ELISA; assay type: functional, HCT-116
[21] = Cmax in CD1 nu/nu mouse xenografted with human HCT116 cells at 350 mg/kg, po administered biweekly for 3 weeks; assay type: ADME, organism-based, HCT-116; parameters: dose 350 mg/kg, route oral; conditions: in vivo; procedure, shortened: as §3
[22] = Cmax in CD1 nu/nu mouse xenografted with human HCT116 cells at 150 mg/kg, po qd for 3 weeks; assay type: ADME, organism-based, HCT-116; parameters: dose 150 mg/kg, route oral; conditions: in vivo; procedure, shortened: as §3
Mus musculus [23] = assay: Inhibition of HDAC in CD1 nu/nu mouse tumor xenografted with human HCT116 cells assessed as plasma drug level causing increase in H2BK5 acetylation at 100 mg/kg, po bid after 4 hrs by ELISA; assay type: functional, HCT-116
[24] = Plasma clearance in rhesus monkey at 0.5 mg/kg, iv; assay type: ADME, organism-based, Macaca mulatta; parameters: dose 0.5 mg/kg, route intravenous; procedure, shortened: as §2
[25] = Half life in beagle dog at 0.5 mg/kg, iv; assay type: ADME, organism-based, Canis lupus familiaris; parameters: dose 0.5 mg/kg, route intravenous; conditions: in vivo; procedure, shortened: as §2
in vivo [26] = conditions: CD1 nu/nu, mouse, po, 150 mg/kg
Mus musculus [27] = assay: Inhibition of HDAC in CD1 nu/nu mouse tumor xenografted with human HCT116 cells assessed as plasma drug level causing increase in H2BK5 acetylation at 67 mg/kg, po tid after 4 hrs by ELISA; assay type: functional, HCT-116
Mus musculus [28] = assay: Unbound Cmax in 3 week po dosed CD1 nu/nu mouse xenografted with human HCT116 cells; assay type: ADME, organism-based, HCT-116; conditions: in vivo, 504 h
Mus musculus [29] = assay: Inhibition of HDAC in CD1 nu/nu mouse tumor xenografted with human HCT116 cells assessed as plasma drug level causing increase in H2BK5 acetylation at 67 mg/kg, po tid after 8 hrs by ELISA; assay type: functional, HCT-116
[30] = Drug metabolism in liver microsomes (unknown origin) assessed as CYP-mediated oxidation; assay type: ADME
[31] = Plasma clearance in beagle dog at 0.5 mg/kg, iv; assay type: ADME, organism-based, Canis lupus familiaris; parameters: dose 0.5 mg/kg, route intravenous; procedure, shortened: as §2
[32] = Volume of distribution at steady state in beagle dog at 0.5 mg/kg, iv; assay type: ADME, organism-based, Canis lupus familiaris; parameters: dose 0.5 mg/kg, route intravenous; conditions: in vivo, read-out: Vdss; procedure, shortened: as §2
Mus musculus [33] = assay: Dose normalized AUC in CD-1 mouse at 10 mg/kg, po; assay type: ADME, organism-based; parameters: dose 10 mg/kg, route oral; conditions: in vivo
[34] = Cmax in CD1 nu/nu mouse xenografted with human HCT116 cells at 875 mg/kg, po administered biweekly for 3 weeks; assay type: ADME, organism-based, HCT-116; parameters: dose 875 mg/kg, route oral; conditions: in vivo; procedure, shortened: as §3
Mus musculus [35] = assay: Inhibition of HDAC in CD1 nu/nu mouse tumor xenografted with human HCT116 cells assessed as plasma drug level causing increase in H2BK5 acetylation at 200 mg/kg, po qd after 24 hrs by ELISA; assay type: functional, HCT-116
[36] = Volume of distribution at steady state in CD-1 mouse at 5 mg/kg, iv; assay type: ADME, organism-based; parameters: dose 5 mg/kg, route intravenous; conditions: in vivo, read-out: Vdss; procedure, shortened: as §2
Mus musculus [37] = assay: Inhibition of HDAC in CD1 nu/nu mouse tumor xenografted with human HCT116 cells assessed as plasma drug level causing increase in H2BK5 acetylation at 200 mg/kg, po qd after 1 hr by ELISA; assay type: functional, HCT-116
in vivo [38] = conditions: CD1 nu/nu, mouse, po, 200 mg/kg

Nc1ccc(-c2cccs2)cc1NC(=O)c1ccc(N2CCC3(CC2)CNC(=O)O3)nc1
AUC at 24 h [1]: 1220 µM·h
bioavailability [2]: 28%
Vd [3]: 0.7 L/kg
AUC at 24 h [4]: 110 µM·h
AUC at 24 h [5]: 566 µM·h
half-life [6]: 7.1 h
Cmax [7]: 40.4 µM
concentration at 24 h (in vivo [8]): 9.4 µM
INH (Mus musculus [9]): 0.2 µM
Drug metabolism [10]: metabolite_notdetected
Drug metabolism [11]: metabolite_notdetected
bioavailability [12]: 17%
INH (Mus musculus [13]): 9.5 µM
Cmax [14]: 6.9 µM
Drug metabolism [15]: metabolite_notdetected
INH (Mus musculus [16]): 14.3 µM
INH (Mus musculus [17]): 17.2 µM
INH (Mus musculus [18]): 0.3 µM
INH (Mus musculus [19]): 0.2 µM
INH (Mus musculus [20]): 0.1 µM
Cmax [21]: 32.8 µM
Cmax [22]: 16.6 µM
INH (Mus musculus [23]): 9.6 µM
clearance [24]: 27 mL/min/kg
half-life [25]: 1.4 h
concentration at 24 h (in vivo [26]): 3.3 µM
INH (Mus musculus [27]): 13.8 µM
fCmax (Mus musculus [28]): 240 nM
INH (Mus musculus [29]): 8.2 µM
Drug metabolism [30]: metabolite_notdetected
clearance [31]: 22 mL/min/kg
Vd [32]: 2.2 L/kg
AUC/dose (Mus musculus [33]): 1.1 µM·kg·h/mg
Cmax [34]: 56.4 µM
INH (Mus musculus [35]): 0.2 µM
Vd [36]: 2.1 L/kg
INH (Mus musculus [37]): 11.9 µM
concentration at 24 h (in vivo [38]): 5 µM
